ChEMBL document CHEMBL3098111, “Discovery of 2,5-diarylnicotinamides as selective orexin-2 receptor antagonists (2-SORAs)” (Bioorg Med Chem Lett, 2013)
Calls of active or inactive are those of the source. No cut-off for these calls is given here.

Key:
[1] = biological target: Prostaglandin F2-alpha receptor (Homo sapiens) (UniProt P43088); test: Inhibition of human prostanoid FP receptor at 10 uM relative to control
[2] = biological target: Vasopressin V1a receptor (Homo sapiens) (UniProt P37288); test: Inhibition of human V1A receptor at 10 uM relative to control
Chain of Vasopressin V1a receptor (Homo sapiens) (P37288 whole entry, looked up): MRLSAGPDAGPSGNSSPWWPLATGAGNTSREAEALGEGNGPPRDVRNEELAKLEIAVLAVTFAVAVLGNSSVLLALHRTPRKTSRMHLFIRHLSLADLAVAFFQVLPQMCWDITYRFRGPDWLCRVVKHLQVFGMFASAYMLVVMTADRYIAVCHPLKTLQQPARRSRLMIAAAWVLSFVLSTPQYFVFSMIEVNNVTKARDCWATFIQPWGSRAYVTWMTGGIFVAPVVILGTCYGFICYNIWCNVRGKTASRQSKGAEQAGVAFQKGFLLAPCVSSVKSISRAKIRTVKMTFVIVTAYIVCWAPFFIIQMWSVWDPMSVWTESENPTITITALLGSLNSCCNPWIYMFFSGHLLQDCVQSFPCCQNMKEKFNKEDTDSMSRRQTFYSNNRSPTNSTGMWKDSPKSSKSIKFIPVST

[3] = biological target: T1, 5-hydroxytryptamine receptor 2B (Homo sapiens, UniProt P41595); test: Inhibition of human 5-HT2B receptor at 0.1 uM relative to control
T1 sequence (P41595 whole entry): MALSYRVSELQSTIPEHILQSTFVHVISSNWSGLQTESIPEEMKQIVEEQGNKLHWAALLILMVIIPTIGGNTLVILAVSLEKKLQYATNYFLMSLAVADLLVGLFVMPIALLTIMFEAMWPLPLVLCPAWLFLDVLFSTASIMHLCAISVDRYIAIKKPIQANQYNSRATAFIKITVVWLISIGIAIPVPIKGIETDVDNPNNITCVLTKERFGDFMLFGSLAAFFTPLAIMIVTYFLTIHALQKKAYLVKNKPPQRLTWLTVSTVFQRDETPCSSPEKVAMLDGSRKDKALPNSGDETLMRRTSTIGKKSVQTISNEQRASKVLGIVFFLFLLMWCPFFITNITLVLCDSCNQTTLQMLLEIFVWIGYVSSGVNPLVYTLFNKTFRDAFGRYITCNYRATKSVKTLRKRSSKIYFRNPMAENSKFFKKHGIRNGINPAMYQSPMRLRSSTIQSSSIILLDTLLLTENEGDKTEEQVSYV

[4] = biological target: Thyrotropin-releasing hormone receptor (Rattus norvegicus) (UniProt Q01717); test: Inhibition of rat TRH receptor at 10 uM relative to control
[5] = biological target: Alpha-2B adrenergic receptor (Homo sapiens) (UniProt P18089); test: Inhibition of human alpha2B adrenergic receptor at 10 uM relative to control
Chain of Alpha-2B adrenergic receptor (Homo sapiens) (P18089 whole entry): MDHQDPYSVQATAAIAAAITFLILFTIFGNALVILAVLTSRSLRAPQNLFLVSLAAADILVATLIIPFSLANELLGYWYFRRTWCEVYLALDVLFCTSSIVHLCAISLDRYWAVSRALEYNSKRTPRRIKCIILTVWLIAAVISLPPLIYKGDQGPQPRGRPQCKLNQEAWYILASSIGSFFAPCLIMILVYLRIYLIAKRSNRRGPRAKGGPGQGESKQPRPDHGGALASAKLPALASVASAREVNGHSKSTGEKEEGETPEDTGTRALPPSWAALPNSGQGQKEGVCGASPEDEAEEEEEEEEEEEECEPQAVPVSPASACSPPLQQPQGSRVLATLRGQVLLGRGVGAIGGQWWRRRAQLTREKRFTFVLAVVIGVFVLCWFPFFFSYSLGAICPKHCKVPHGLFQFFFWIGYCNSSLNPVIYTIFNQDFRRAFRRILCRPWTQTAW

[6] = biological target: Neuropeptide Y receptor type 2 (Homo sapiens) (UniProt P49146); test: Inhibition of human neuropeptide YY2 receptor at 10 uM relative to control
Chain of Neuropeptide Y receptor type 2 (Homo sapiens) (P49146 whole entry): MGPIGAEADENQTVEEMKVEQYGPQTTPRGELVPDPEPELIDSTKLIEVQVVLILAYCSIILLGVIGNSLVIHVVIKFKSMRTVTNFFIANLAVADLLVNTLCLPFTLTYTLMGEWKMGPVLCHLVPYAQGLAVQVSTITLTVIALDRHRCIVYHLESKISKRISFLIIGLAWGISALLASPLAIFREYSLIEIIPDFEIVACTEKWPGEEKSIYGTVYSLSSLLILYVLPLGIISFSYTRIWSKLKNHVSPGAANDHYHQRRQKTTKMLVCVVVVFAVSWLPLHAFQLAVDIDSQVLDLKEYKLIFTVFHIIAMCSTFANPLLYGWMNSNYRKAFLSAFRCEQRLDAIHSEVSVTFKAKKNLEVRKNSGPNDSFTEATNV

[7] = biological target: Cannabinoid receptor 1 (Homo sapiens) (UniProt P21554); test: Inhibition of human CB1 receptor at 10 uM relative to control
[8] = biological target: 5-hydroxytryptamine receptor 1B (Rattus norvegicus) (UniProt P28564); test: Inhibition of rat 5-HT1B receptor at 1 uM relative to control
Homo sapiens = species: Homo sapiens; test: Inhibition of human nicotinic acetylcholine receptor at 10 uM relative to control
[9] = biological target: Adenosine receptor A1 (Homo sapiens) (UniProt P30542); test: Inhibition of human adenosine A1 receptor at 10 uM relative to control
[10] = biological target: Vasopressin V2 receptor (Homo sapiens) (UniProt P30518); test: Inhibition of human V2 receptor at 10 uM relative to control
[11] = biological target: Type-2 angiotensin II receptor (Homo sapiens) (UniProt P50052); test: Inhibition of human angiotensin AT2 receptor at 10 uM relative to control
[12] = biological target: C-C chemokine receptor type 1 (Homo sapiens) (UniProt P32246); test: Inhibition of human CCR1 at 10 uM relative to control
Chain of C-C chemokine receptor type 1 (Homo sapiens) (P32246 whole entry): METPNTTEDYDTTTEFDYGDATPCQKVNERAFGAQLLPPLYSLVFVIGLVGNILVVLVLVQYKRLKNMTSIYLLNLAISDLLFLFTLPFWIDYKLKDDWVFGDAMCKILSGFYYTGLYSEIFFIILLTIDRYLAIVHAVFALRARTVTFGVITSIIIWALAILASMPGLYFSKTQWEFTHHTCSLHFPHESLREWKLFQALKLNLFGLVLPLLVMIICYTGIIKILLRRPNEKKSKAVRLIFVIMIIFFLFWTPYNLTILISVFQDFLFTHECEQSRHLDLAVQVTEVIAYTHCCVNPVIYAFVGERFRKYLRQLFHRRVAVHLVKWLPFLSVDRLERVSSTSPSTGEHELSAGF

[13] = biological target: Neprilysin (Homo sapiens) (UniProt P08473); test: Inhibition of human neutral endopeptidase at 10 uM relative to control
Chain of Neprilysin (Homo sapiens) (P08473 whole entry): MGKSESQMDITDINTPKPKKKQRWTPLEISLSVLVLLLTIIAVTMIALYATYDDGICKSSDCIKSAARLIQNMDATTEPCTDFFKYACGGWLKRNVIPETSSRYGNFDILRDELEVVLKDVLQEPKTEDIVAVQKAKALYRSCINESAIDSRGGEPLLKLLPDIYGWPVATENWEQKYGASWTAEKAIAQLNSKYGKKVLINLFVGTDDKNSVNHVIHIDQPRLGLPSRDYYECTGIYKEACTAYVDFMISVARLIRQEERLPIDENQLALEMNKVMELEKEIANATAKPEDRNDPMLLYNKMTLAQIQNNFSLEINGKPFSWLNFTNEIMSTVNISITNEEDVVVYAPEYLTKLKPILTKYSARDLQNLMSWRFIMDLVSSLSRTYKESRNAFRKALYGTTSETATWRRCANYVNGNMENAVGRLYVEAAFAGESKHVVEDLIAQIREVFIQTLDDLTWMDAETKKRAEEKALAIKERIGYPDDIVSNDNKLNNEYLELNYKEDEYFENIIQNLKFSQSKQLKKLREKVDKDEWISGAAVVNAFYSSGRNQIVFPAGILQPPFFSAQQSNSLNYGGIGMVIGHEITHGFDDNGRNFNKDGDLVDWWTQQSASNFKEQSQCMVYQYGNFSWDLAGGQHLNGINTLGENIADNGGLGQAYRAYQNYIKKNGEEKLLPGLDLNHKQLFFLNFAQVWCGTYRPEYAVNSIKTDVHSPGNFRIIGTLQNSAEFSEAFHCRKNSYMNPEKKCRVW

[14] = biological target: Prostaglandin E2 receptor EP1 subtype (Homo sapiens) (UniProt P34995); test: Inhibition of human prostanoid EP1 receptor at 10 uM relative to control
Chain of Prostaglandin E2 receptor EP1 subtype (Homo sapiens) (P34995 whole entry): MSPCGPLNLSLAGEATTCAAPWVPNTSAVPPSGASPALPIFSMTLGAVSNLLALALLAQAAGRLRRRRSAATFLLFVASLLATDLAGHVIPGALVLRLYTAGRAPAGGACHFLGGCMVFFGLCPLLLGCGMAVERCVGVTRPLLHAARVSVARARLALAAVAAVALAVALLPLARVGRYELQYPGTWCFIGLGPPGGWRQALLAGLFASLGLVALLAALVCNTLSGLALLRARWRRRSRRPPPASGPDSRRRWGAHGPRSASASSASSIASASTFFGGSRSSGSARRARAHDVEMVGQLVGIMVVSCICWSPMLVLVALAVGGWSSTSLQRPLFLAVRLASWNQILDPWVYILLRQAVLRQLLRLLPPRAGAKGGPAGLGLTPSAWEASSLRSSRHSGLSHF

[15] = biological target: Calcitonin receptor (Homo sapiens) (UniProt P30988); test: Inhibition of human calcitonin receptor at 10 uM relative to control
[16] = biological target: T1, 5-hydroxytryptamine receptor 2B; test: Inhibition of human 5-HT2B receptor at 10 uM relative to control
Mu-type opioid receptor = Mu-type opioid receptor (Homo sapiens, UniProt P35372); test: Inhibition of human mu opioid receptor at 10 nM relative to control
[17] = biological target: Beta-2 adrenergic receptor (Homo sapiens) (UniProt P07550); test: Inhibition of human beta2 adrenergic receptor at 10 uM relative to control
Chain of Beta-2 adrenergic receptor (Homo sapiens) (P07550 whole entry, looked up): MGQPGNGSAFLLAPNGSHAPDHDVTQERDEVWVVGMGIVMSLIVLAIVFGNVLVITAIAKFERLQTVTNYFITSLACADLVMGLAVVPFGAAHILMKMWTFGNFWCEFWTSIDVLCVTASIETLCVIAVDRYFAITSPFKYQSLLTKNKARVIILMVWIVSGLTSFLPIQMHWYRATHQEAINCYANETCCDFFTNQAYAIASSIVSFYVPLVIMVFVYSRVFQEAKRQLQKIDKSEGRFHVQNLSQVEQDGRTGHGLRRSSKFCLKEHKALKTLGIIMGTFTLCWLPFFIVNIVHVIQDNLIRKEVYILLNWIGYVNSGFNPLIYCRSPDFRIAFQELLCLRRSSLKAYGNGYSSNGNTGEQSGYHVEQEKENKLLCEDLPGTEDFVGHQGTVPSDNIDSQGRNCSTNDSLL

[18] = biological target: Estrogen receptor beta (Homo sapiens) (UniProt Q92731); test: Inhibition of human ERbeta receptor at 10 uM relative to control
[19] = biological target: Glutamate NMDA receptor (Rattus norvegicus) (UniProt P35439+Q00959+Q00960+Q00961+Q62645+Q8VHN2+Q9R1M7); test: Inhibition of rat NMDA receptor glycine binding site at 10 uM relative to control; format: protein-complex assay
Rattus norvegicus [20] = species: Rattus norvegicus; test: Inhibition of rat GABAA chloride channel TBOB binding site at 10 uM relative to control
[21] = biological target: T2, 5-hydroxytryptamine receptor 1A (Homo sapiens) (UniProt P08908); test: Inhibition of human 5-HT1A receptor at 0.1 uM relative to control
T2 sequence (whole entry): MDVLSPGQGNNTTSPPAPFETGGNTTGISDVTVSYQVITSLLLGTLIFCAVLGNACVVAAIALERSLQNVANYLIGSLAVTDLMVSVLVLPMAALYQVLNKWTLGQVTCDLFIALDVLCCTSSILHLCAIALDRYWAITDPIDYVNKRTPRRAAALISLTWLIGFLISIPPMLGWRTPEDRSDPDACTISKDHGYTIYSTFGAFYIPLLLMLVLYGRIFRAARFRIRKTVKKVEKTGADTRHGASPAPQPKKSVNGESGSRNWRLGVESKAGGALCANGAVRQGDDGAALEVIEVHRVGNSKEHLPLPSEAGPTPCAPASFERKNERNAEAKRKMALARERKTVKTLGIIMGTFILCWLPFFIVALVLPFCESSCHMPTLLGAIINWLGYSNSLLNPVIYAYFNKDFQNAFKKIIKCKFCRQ

Cavia porcellus = species: Cavia porcellus; test: Inhibition of guinea pig adenosine transporter at 0.1 uM relative to control
[22] = biological target: Cysteinyl leukotriene receptor 1 (Homo sapiens) (UniProt Q9Y271); test: Inhibition of human CysLT1 receptor at 10 uM relative to control
Chain of Cysteinyl leukotriene receptor 1 (Homo sapiens) (Q9Y271 whole entry): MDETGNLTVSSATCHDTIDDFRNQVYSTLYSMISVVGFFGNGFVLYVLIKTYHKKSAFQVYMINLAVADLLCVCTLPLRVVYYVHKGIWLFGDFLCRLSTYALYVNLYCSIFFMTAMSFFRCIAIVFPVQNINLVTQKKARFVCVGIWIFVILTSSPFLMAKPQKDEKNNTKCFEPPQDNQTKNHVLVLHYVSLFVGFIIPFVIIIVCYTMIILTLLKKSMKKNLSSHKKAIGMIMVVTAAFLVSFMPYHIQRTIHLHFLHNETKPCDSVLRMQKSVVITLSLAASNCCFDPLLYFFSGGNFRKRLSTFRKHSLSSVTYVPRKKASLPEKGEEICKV

[23] = biological target: Melanocortin receptor 3 (Homo sapiens) (UniProt P41968); test: Inhibition of human MC3 receptor at 10 uM relative to control
Chain of Melanocortin receptor 3 (Homo sapiens) (P41968 whole entry): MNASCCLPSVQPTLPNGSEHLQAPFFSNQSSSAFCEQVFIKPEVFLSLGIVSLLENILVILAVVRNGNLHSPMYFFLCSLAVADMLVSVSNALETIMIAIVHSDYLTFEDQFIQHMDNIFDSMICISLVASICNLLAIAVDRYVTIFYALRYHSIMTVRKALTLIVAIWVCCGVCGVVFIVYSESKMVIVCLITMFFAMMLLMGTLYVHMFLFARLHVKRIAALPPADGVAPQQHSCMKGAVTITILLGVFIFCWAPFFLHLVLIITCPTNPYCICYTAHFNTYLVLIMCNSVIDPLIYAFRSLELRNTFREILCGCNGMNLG

[24] = biological target: Protein kinase C alpha type (Homo sapiens) (UniProt P17252); test: Inhibition of human PRKCA at 100 uM relative to control
[25] = biological target: Cholecystokinin receptor type A (Homo sapiens) (UniProt P32238); test: Inhibition of human CCKA receptor at 10 uM relative to control
[26] = biological target: Pro-epidermal growth factor (Homo sapiens) (UniProt P01133); test: Inhibition of human EGF at 10 uM relative to control
Rattus norvegicus [27] = test: Antiinsomnic activity in rat EEG model assessed as increase in delta sleep time at 15 mg/kg, po; format: functional, organism-based; parameters: dose 15 mg/kg
Outline: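 Rats with EEG telemetry given 15 mg/kg orally during their active period, vehicle 20% Vitamin E TPGS in water. Sleep architecture (active wake, light sleep, delta and REM sleep) scored from EEG.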

[28] = biological target: Somatostatin receptor type 4 (Homo sapiens) (UniProt P31391); test: Inhibition of human SST4 receptor at 10 uM relative to control
[29] = biological target: GABA-A receptor; alpha-5/beta-3/gamma-2 (Homo sapiens) (UniProt P18507+P28472+P31644); test: Inhibition of human GABA alpha5beta3gamma2 receptor at 10 uM relative to control; format: protein-complex assay
[30] = biological target: Muscarinic acetylcholine receptor M1 (Homo sapiens) (UniProt P11229); test: Inhibition of human muscarinic M1 receptor at 10 uM relative to control
Chain of Muscarinic acetylcholine receptor M1 (Homo sapiens) (P11229 whole entry): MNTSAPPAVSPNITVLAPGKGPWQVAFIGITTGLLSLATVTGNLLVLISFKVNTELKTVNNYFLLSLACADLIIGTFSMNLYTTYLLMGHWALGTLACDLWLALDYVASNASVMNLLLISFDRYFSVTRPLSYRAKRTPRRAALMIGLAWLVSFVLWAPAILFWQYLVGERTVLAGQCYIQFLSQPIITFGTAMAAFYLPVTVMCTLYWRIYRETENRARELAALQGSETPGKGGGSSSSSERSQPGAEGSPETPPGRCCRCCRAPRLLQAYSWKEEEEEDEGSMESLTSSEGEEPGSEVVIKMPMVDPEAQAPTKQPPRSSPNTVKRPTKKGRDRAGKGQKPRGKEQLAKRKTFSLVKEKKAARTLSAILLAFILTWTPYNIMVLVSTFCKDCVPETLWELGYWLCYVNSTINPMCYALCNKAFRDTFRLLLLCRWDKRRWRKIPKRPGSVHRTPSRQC

Caspase-8 (Homo sapiens) = Caspase-8 (Homo sapiens) (UniProt Q14790); test: Inhibition of human caspase 8 at 10 uM relative to control
[31] = biological target: Adrenergic receptor alpha-1 (Rattus norvegicus) (UniProt P15823+P23944+P43140); test: Inhibition of rat alpha1 adrenergic receptor at 10 uM relative to control
[32] = biological target: D(1B) dopamine receptor (Homo sapiens) (UniProt P21918); test: Inhibition of human dopamine D5 receptor at 10 uM relative to control
Rattus norvegicus [33] = species: Rattus norvegicus; test: Inhibition of rat 5-HT2 receptor at 10 uM relative to control

SMILES: COc1ccc(CNC(=O)c2cc(-c3cc(Cl)cc(Cl)c3)cnc2-c2cccnc2)cc1OC
- inhibition [1]: 19%
- inhibition [2]: 0%
- inhibition [3]: 6%
- inhibition [4]: -3%
- inhibition [5]: 34%
- inhibition [6]: 0%
- inhibition [7]: 10%
- inhibition [8]: 30%
- inhibition (Homo sapiens): -1%
- inhibition [9]: 22%
- inhibition [10]: 0%
- inhibition [11]: 18%
- inhibition [12]: 21%
- inhibition [13]: -5%
- inhibition [14]: 10%
- inhibition [15]: 9%
- inhibition [16]: 84%
- inhibition (Mu-type opioid receptor): -3%
- inhibition [17]: 23%
- inhibition [18]: -7%
- inhibition [19]: 9%
- inhibition (Rattus norvegicus [20]): 8%
- inhibition [21]: 10%
- inhibition (Cavia porcellus): 15%
- inhibition [22]: 9%
- inhibition [23]: 2%
- inhibition [24]: 29%
- inhibition [25]: 9%
- inhibition [26]: 7%
- Activity (Rattus norvegicus [27]): Active
- inhibition [28]: 5%
- inhibition [29]: 18%
- inhibition [30]: 0%
- inhibition (Caspase-8 (Homo sapiens)): -1%
- inhibition [31]: -4%
- inhibition [32]: 3%
- inhibition (Rattus norvegicus [33]): 17%
